According to ChEMBL document CHEMBL4513216, “Probing the Open Global Health Chemical Diversity Library for Multistage-Active Starting Points for Next-Generation Antimalarials” (ACS Infect Dis, 2020):

assay: Toxicity liver stage against HepG2, at 10uM; assay type: cell-based; set-up: test concentration 10 uM, cell line HepG2-A16-CD81EGFP; settings: human, HepG2-A16-CD81EGFP cells; read-out: INHIBITION
How it was run: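 Uninfected HepG2-A16-CD81EGFP cells, 3 × 10^3 per well, 1536-well, plated on prespotted compound at 10 μM final, parasite-free screening media added to match infected plates; puromycin 10 μM positive, DMSO 0.5% negative; run in parallel with 48 h PbLuc assay at 37 °C, 5% CO2; viability by CellTiter-Glo luminescence, normalized to controls.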

**Q.** For O=C(NCCc1ccncc1)c1cccnc1OCC(F)(F)F, which cytotoxicity at 10 µM is on record?
**A.** 5.03%

**Q.** Which cytotoxicity at 10 µM does the source give for O=C(c1cn(Cc2ccccc2)c2ncccc12)N1CCOCC1 here?
**A.** -0.142%

**Q.** For O=C1NCCN1C(CNS(=O)(=O)C1CC1)Cc1cccc(F)c1 (configuration not stated), which cytotoxicity at 10 µM is on record?
**A.** -3.09%

**Q.** For CCOCC(=O)NCCc1nc(C)cc(C(F)(F)F)n1, which cytotoxicity at 10 µM is on record?
**A.** -1.21%

**Q.** For COC(CNC(=O)C1CC1)c1ccc(C)s1 (configuration not stated), which cytotoxicity at 10 µM is on record?
**A.** -3.08%

**Q.** Which cytotoxicity at 10 µM does the source give for CN1C(Cn2cccn2)C[C@@H]2CN(Cc3nccs3)CC[C@@H]21 (some centres not stated) here?
**A.** 3.8%

**Q.** For CN1CCc2cc(C(CNS(=O)(=O)c3cccs3)N3CCCC3)ccc21 (configuration not stated), which cytotoxicity at 10 µM is on record?
**A.** 2.66%

**Q.** With O=C1CC(c2ccncc2)c2c(sc3c2CCCC3)N1 (configuration not stated) as the compound, how does the cytotoxicity at 10 µM read?
**A.** 5.57%

**Q.** With Fc1ccccc1-c1cccc(C2CCCN(C3CCOCC3)C2)n1 (configuration not stated) as the compound, how does the cytotoxicity at 10 µM read?
**A.** 0.22%

**Q.** For O=C(c1cncs1)N1CCc2[nH]nc(Nc3ccccc3)c2C1, which cytotoxicity at 10 µM is on record?
**A.** 8.26%

**Q.** Which cytotoxicity at 10 µM does the source give for CNC(=O)CCc1cc(C)nc(C2CCN(c3ccccc3)CC2)c1 here?
**A.** 3.56%

**Q.** Which cytotoxicity at 10 µM does the source give for CN(C)c1nccc(C2CN(S(C)(=O)=O)C2)n1 here?
**A.** 6.95%

**Q.** With CCn1c(C)nc2cc(NC(=O)C3CN(C(C)=O)C3)ccc21 as the compound, how does the cytotoxicity at 10 µM read?
**A.** 3.46%

**Q.** With O=C(CO)N1CCC(c2ccnc(Nc3cc(C(F)(F)F)ccn3)n2)C1 (configuration not stated) as the compound, how does the cytotoxicity at 10 µM read?
**A.** 18%

**Q.** For CCN1CCN(Cc2c(C3CCCC3)[nH]c3ncccc23)CC1, which cytotoxicity at 10 µM is on record?
**A.** 13.1%

**Q.** Which cytotoxicity at 10 µM does the source give for CN(Cc1ccc(F)cc1)CC1(O)CCN(C(=O)c2cccs2)C1 (configuration not stated) here?
**A.** -12.6%

**Q.** Which cytotoxicity at 10 µM does the source give for Cc1ncoc1C(=O)N1CC[C@@H](O)[C@@H](O)[C@H](N2CCC(F)(F)CC2)C1 here?
**A.** 2.3%

**Q.** Which cytotoxicity at 10 µM does the source give for Cn1cccc1C(=O)N1CCC(O)(CN2CCc3ccccc3C2)C1 (configuration not stated) here?
**A.** 3.77%

**Q.** With Cc1ccccc1-c1cncc(C2CCN(C(=O)CN(C)C)CC2)n1 as the compound, how does the cytotoxicity at 10 µM read?
**A.** 3.88%

**Q.** Which cytotoxicity at 10 µM does the source give for CN1CCCC(Cc2cncc(C(=O)NCC3CC3)c2)C1 (configuration not stated) here?
**A.** -3.99%

**Q.** Which cytotoxicity at 10 µM does the source give for CCC(NC(=O)c1ccco1)c1nc(C(F)(F)F)cs1 (configuration not stated) here?
**A.** -0.183%

**Q.** With CS(=O)(=O)CCC(=O)N1CCC(c2ccc(F)c(F)c2)CC1 as the compound, how does the cytotoxicity at 10 µM read?
**A.** 7.09%

**Q.** For COCC(O)CNC(=O)Nc1ccc(Cl)cc1-n1cccc1 (configuration not stated), which cytotoxicity at 10 µM is on record?
**A.** -6.93%

**Q.** For CCc1noc(CN2CCN(C(=O)OC(C)(C)C)C(C)C2)n1 (configuration not stated), which cytotoxicity at 10 µM is on record?
**A.** 2.53%

**Q.** Which cytotoxicity at 10 µM does the source give for CC(C)CC1COCCN1C(=O)Cc1cccs1 (configuration not stated) here?
**A.** 5.84%

**Q.** With O=C(CS(=O)(=O)Cc1nnnn1C1CC1)NCC1CC1 as the compound, how does the cytotoxicity at 10 µM read?
**A.** 16.6%

**Q.** For O=c1[nH]ncc(NCCOc2ccc3c(c2)OCO3)c1Cl, which cytotoxicity at 10 µM is on record?
**A.** 3.1%

**Q.** For COc1ccsc1C(=O)N1CCCC1c1c(C)nn(C)c1OC (configuration not stated), which cytotoxicity at 10 µM is on record?
**A.** -0.561%

**Q.** For CC(C)(C)c1cc(NC(=O)CN2CCCCC2Cn2cncn2)on1 (configuration not stated), which cytotoxicity at 10 µM is on record?
**A.** 0.0788%

**Q.** Which cytotoxicity at 10 µM does the source give for CSCc1cccc(NC(=O)N2CCC(N3CC=CC3)C2)c1 (configuration not stated) here?
**A.** -1.83%

**Q.** With CNC(=O)c1ccc(Cn2ccnc2S(C)(=O)=O)cc1 as the compound, how does the cytotoxicity at 10 µM read?
**A.** -3.83%

**Q.** With O=C(NCCc1ccccc1)N1CCC(C2OCCO2)CC1 as the compound, how does the cytotoxicity at 10 µM read?
**A.** -46.5%

**Q.** For Cc1cccc(Sc2nccn(C)c2=O)c1, which cytotoxicity at 10 µM is on record?
**A.** 3.52%

**Q.** With CC(C)CS(=O)(=O)CC(=O)N(C)Cc1ccc(OC(F)F)cc1 as the compound, how does the cytotoxicity at 10 µM read?
**A.** 1.13%

**Q.** For O=C(c1cc(Cl)cc(Cl)c1)N1CCN(c2nccs2)CC1, which cytotoxicity at 10 µM is on record?
**A.** -5.69%

**Q.** For COc1cccc2c1OCC(NC(=O)NCc1cccs1)C2 (configuration not stated), which cytotoxicity at 10 µM is on record?
**A.** -11%

**Q.** Which cytotoxicity at 10 µM does the source give for COCc1cnc2n1CCN(C(=O)c1ocnc1C)C2C (configuration not stated) here?
**A.** -1.91%

**Q.** Which cytotoxicity at 10 µM does the source give for O=c1cc(Cn2cncn2)nc2n1CCCN(Cc1ccoc1)C2 here?
**A.** 3.37%

**Q.** With CC(C)Nc1nc(N2CCOCC2)nc2c1CN(CC(=O)N(C)C)CC2 as the compound, how does the cytotoxicity at 10 µM read?
**A.** 7.77%

**Q.** Which cytotoxicity at 10 µM does the source give for O=C(N1CCCC1)N1CCN(CC2CC2)c2ncccc2C1 here?
**A.** 6.51%

**Q.** For Fc1cccc(CN2CCO[C@H]3[C@@H](OCc4ccccn4)CC[C@@H]32)c1, which cytotoxicity at 10 µM is on record?
**A.** -0.902%

**Q.** For O=c1[nH][nH]cc1-c1ccnc(NCCc2ccc(F)cc2)n1, which cytotoxicity at 10 µM is on record?
**A.** 3.44%

**Q.** With CC(C)NC(=O)NCc1cc(-c2ccco2)n(CC(F)(F)F)n1 as the compound, how does the cytotoxicity at 10 µM read?
**A.** -12.8%

**Q.** For CC(C)[C@H](NS(C)(=O)=O)C(=O)NCc1cc(-c2ccccc2)nn1C, which cytotoxicity at 10 µM is on record?
**A.** -7.88%

**Q.** For CCn1c(CC2CCN(C(=O)C3CC(C(C)C)=NO3)CC2)nn(C)c1=O (configuration not stated), which cytotoxicity at 10 µM is on record?
**A.** 3.72%

**Q.** For OCC1(O)CCN(Cc2noc(-c3ccccc3)n2)CC1, which cytotoxicity at 10 µM is on record?
**A.** -0.0739%

**Q.** With CCN(CC)C(=O)[C@@H]1C[C@@H](NC(=O)c2cccn2C2CC2)CN1C as the compound, how does the cytotoxicity at 10 µM read?
**A.** -5.94%

**Q.** For CCN1CCCCC1C(=O)N1CCc2onc(-c3ccc(Cl)cc3)c2C1 (configuration not stated), which cytotoxicity at 10 µM is on record?
**A.** -60.1%

**Q.** For CCN(Cc1noc(CC(C)C)n1)C[C@]1(O)CCCN2CCCC[C@@H]21, which cytotoxicity at 10 µM is on record?
**A.** -6.91%

**Q.** For CCSc1ccc(C(=O)N2CCC3(CCC(=O)N(C)C3)CC2)s1, which cytotoxicity at 10 µM is on record?
**A.** -11.2%

**Q.** With CC(=O)Nn1c(C)cc(CN2CCCN(Cc3ccncc3)CC2)c1C as the compound, how does the cytotoxicity at 10 µM read?
**A.** 5.63%

**Q.** Which cytotoxicity at 10 µM does the source give for CN(Cc1ccccc1)c1ncccc1CNC1CCCC1 here?
**A.** -8.8%

**Q.** With CCCc1cc(C(=O)N[C@@H](CO)[C@@H](O)c2ccccc2)n(C)n1 as the compound, how does the cytotoxicity at 10 µM read?
**A.** 4.76%

**Q.** Which cytotoxicity at 10 µM does the source give for CCC(C)N(Cc1sccc1C)C(=O)c1ccc(S(C)(=O)=O)cc1 (configuration not stated) here?
**A.** 6.7%

**Q.** With CC(=O)NCC1CCCN(Cc2nc(Cc3ccccc3F)no2)C1 (configuration not stated) as the compound, how does the cytotoxicity at 10 µM read?
**A.** -11.1%

**Q.** For Nc1cc(-c2cc[nH]n2)nc(N2CCCC2)n1, which cytotoxicity at 10 µM is on record?
**A.** 1.56%

**Q.** With NC(=O)CN1CC2(CCC1=O)CCN(Cc1cc(F)cc(F)c1)CC2 as the compound, how does the cytotoxicity at 10 µM read?
**A.** 7.1%

**Q.** With CCOc1ccccc1OCCN(C)Cc1nccn1C as the compound, how does the cytotoxicity at 10 µM read?
**A.** -3.8%

**Q.** Which cytotoxicity at 10 µM does the source give for CCCN1CCCn2nc(CNS(=O)(=O)c3ccc(F)cc3)cc2C1 here?
**A.** -8.57%

**Q.** Which cytotoxicity at 10 µM does the source give for CN1CCN(Cc2ccccc2Oc2nccc3occc23)CC1 here?
**A.** 5.83%

**Q.** With NC(=O)c1cc2c(nc1CCOCc1ccccc1)CCC2 as the compound, how does the cytotoxicity at 10 µM read?
**A.** 2.99%

**Q.** For CCN1CC2(CCN(Cc3nc(CSC)no3)CC2)CC1=O, which cytotoxicity at 10 µM is on record?
**A.** -1.41%

**Q.** For NCC1Cc2cc(-c3nccc(N4CCC(O)CC4)n3)cc(F)c2O1 (configuration not stated), which cytotoxicity at 10 µM is on record?
**A.** 14.2%

**Q.** For Cc1ccc(N2C[C@@H](CN3CCOCC3)[C@@H](CO)C2)nn1, which cytotoxicity at 10 µM is on record?
**A.** 7.13%

**Q.** For CC(C)[C@H]1CN(CCCO)C[C@@H]1NC(=O)CCC(F)(F)F, which cytotoxicity at 10 µM is on record?
**A.** -0.6%

**Q.** Which cytotoxicity at 10 µM does the source give for COCCS(=O)(=O)c1ncc(CN(C)CC(C)C)n1Cc1ccccc1 here?
**A.** -1.27%

**Q.** For CC(C)c1nc(CN(C)Cc2ccc(F)cc2)cs1, which cytotoxicity at 10 µM is on record?
**A.** -8.81%

**Q.** Which cytotoxicity at 10 µM does the source give for CC(=O)c1cc(C(=O)N2CCC3(CC2)Nc2ccccc2NC3=O)cs1 here?
**A.** 3.54%

**Q.** With CCOc1ccc2[nH]c(=O)c(CN3CCC(O)CC3)cc2c1 as the compound, how does the cytotoxicity at 10 µM read?
**A.** 1.25%

**Q.** With CCn1nc2nc(SCC(=O)O)cc(C(F)F)c2c1C as the compound, how does the cytotoxicity at 10 µM read?
**A.** -3.78%

**Q.** Which cytotoxicity at 10 µM does the source give for CCn1ncc(-c2cc(C(F)F)n3nc(CCC(=O)O)nc3n2)c1C here?
**A.** -9.44%

**Q.** For Cc1cc2ccccc2n1CCC(=O)NCc1ncc[nH]1, which cytotoxicity at 10 µM is on record?
**A.** 4.37%

**Q.** With CN(c1ccc(C(C)(C)C)cc1)S(=O)(=O)c1cc(C(=O)O)cs1 as the compound, how does the cytotoxicity at 10 µM read?
**A.** -6.19%

**Q.** Which cytotoxicity at 10 µM does the source give for CC(C)c1cc(NC(=O)CN2CCNC(=O)C2)on1 here?
**A.** -11.6%

**Q.** For O=S(=O)(CCNC1CCc2ncnn2C1)c1ccccc1 (configuration not stated), which cytotoxicity at 10 µM is on record?
**A.** -5.58%

**Q.** With Fc1ccc([C@@H]2COC[C@H]2NCc2cccc(F)c2)cc1 as the compound, how does the cytotoxicity at 10 µM read?
**A.** -2.92%

**Q.** For CCS(=O)(=O)N1CCc2c(CN(C)Cc3ccco3)cncc2C1, which cytotoxicity at 10 µM is on record?
**A.** -4.85%

**Q.** With O=C(Nc1cccc(CNCc2cccs2)c1)C1CC1 as the compound, how does the cytotoxicity at 10 µM read?
**A.** -8.3%

**Q.** Which cytotoxicity at 10 µM does the source give for CC(=O)NC1CCN(c2cc(C3CCNCC3)ccn2)CC1 here?
**A.** 2.93%

**Q.** For Cc1ccc(N2C[C@@H]3CCCO[C@@H]3[C@H](N3CCCC3)C2)nn1, which cytotoxicity at 10 µM is on record?
**A.** 2.96%

**Q.** For CC(C)N(C)Cc1cncc2c1CCN(Cc1ccoc1)C2, which cytotoxicity at 10 µM is on record?
**A.** -109%

**Q.** For CC(C)(C)C(N)C1=NC(=C2N=CN=N2)NO1 (configuration not stated), which cytotoxicity at 10 µM is on record?
**A.** -16.9%
